Published values pooled from the literature.
Each line is one published result; the experiments were not run side by side.
HTR1A: 5-hydroxytryptamine receptor 1A (HTR1A, Homo sapiens, UniProt P08908)
LRRK2 G2019S: Leucine-rich repeat serine/threonine-protein kinase 2 (LRRK2, Homo sapiens, UniProt Q5S007, G2019S)
PDE3A: cGMP-inhibited 3',5'-cyclic phosphodiesterase 3A (PDE3A, Homo sapiens, UniProt Q14432)
MAPK14: Mitogen-activated protein kinase 14 (MAPK14, Homo sapiens, UniProt Q16539)

CN(CCCCNC(=O)c1cc2ccccc2[nH]1)[C@@H]1Cc2cccc3[nH]c(=O)n(c23)C1
IC50 (HTR1A; ligand displacement; radioligand): 0.137 µM

O=c1ccc2cc(O)c(O)cc2o1
IC50 (LRRK2 G2019S; enzyme activity; inhibitor; radiometric): 0.358 µM

Cc1nn2c(-c3c(C)nn(C)c3-c3ccc(C(F)(F)F)cc3)nc(CO)c2c(=O)[nH]1
IC50 (PDE3A; enzyme activity; inhibitor): 11.8 µM

CC(Cc1ccc(O)c(O)c1)C(C)Cc1ccc(O)c(O)c1 (centres unmarked)
IC50 (Leucine-rich repeat serine/threonine-protein kinase 2 (LRRK2, Homo sapiens, UniProt Q5S007); enzyme activity; inhibitor; radiometric): 0.456 µM

CC/C(=N\NC(=O)C(C)Nc1ccccc1)c1ccc(O)c(C)c1O (centres unmarked)
IC50 (cAMP-dependent protein kinase catalytic subunit beta (PRKACB, Homo sapiens, UniProt P22694); enzyme activity; inhibitor): 0.0249 µM

CSc1ccc(/C=C2/C(C)=C(CC(=O)O)c3cc(F)ccc32)cc1
IC50 (PDE3A; enzyme activity; inhibitor): > 100 µM

CCN1CCN(c2c(Cl)cccc2NC(=O)c2ccc(Br)o2)CC1
IC50 (MAPK14; enzyme activity; inhibitor): > 20 µM

CNc1nc(C)nc(N[C@H]2CCC[C@@H](C(=O)NCc3ccc(C#N)cc3C(F)(F)F)C2)n1
IC50 (Bifunctional epoxide hydrolase 2 (Ephx2, Rattus norvegicus, UniProt P80299); enzyme activity; inhibitor): 0.0029 µM

CC1Cc2ccccc2N1C(=O)NCCCCN(C)[C@@H]1Cc2cccc3[nH]c(=O)n(c23)C1 (mixture of isomers)
IC50 (HTR1A; ligand displacement; radioligand): 0.0256 µM

Cc1nccc2c1c(=O)n(C)c1cc(OC[C@@H](N)CC(C)C)c(C#N)cc21
IC50 (Alpha-2C adrenergic receptor (ADRA2C, Homo sapiens, UniProt P18825); cell-free assay): > 30 µM

Cn1c(=O)c([N+](=O)[O-])c(Cl)c2ccccc21
IC50 (Adenylate cyclase type 1 (Homo sapiens, UniProt Q08828); cAMP): 0.3 µM

CC(C)(C)n1nc(-c2ccc3nc(OC4CC4)ccc3c2)c(C(N)=O)c1N
IC50 (Death-associated protein kinase 3 (DAPK3, Homo sapiens, UniProt O43293); cell-free assay): > 10 µM

CN1CCN(c2ccc(Nc3ncc4cc(C#N)c(=O)n(C5CCCC5)c4n3)cc2)CC1
IC50 (Mitogen-activated protein kinase kinase kinase kinase 4 (MAP4K4, Homo sapiens, UniProt O95819); enzyme activity; inhibitor): 0.245 µM

COc1ccc2c(Oc3ccc4c(C(=O)Nc5ccccc5N)cccc4c3)ccnc2c1
IC50 (Macrophage-stimulating protein receptor (MST1R, Homo sapiens, UniProt Q04912); enzyme activity; inhibitor): > 0.5 µM

CC(C)(C)n1nc(-c2cnc3cc(OC4CC4)ccc3c2)c(C(N)=O)c1N
IC50 (MAPK14; cell-free assay): > 10 µM

N#C/C(=C\c1ccc(O)c(O)c1)C(=O)OC/C=C/c1ccccc1
IC50 (LRRK2 G2019S; enzyme activity; inhibitor; radiometric): 0.231 µM

COc1cc(C[C@H]2C(=O)OC[C@@H]2Cc2ccc(OC)c(OC)c2)ccc1O
IC50 (PDE3A; enzyme activity; inhibitor): > 20 µM

CN(C)CCC=C1c2ccccc2CCc2ccccc21
IC50 (Estrogen receptor (ESR1, Homo sapiens, UniProt P03372); reporter gene; antagonist): 25.4 µM

Cc1cc(C)nc(NC(=S)N2CCN(c3ccncc3)CC2)c1
IC50 (MAPK14; enzyme activity; inhibitor; ADP detection): 0.1 µM

Cc1cnc(-c2ccc(-c3ccc(NC(=O)Nc4c(F)cc(F)cc4F)cc3F)c3c2C(=O)NC3)[nH]1
IC50 (Serine/threonine-protein kinase PLK4 (PLK4, Homo sapiens, UniProt O00444); enzyme activity; inhibitor): 0.0048 µM
